Reference: ChEMBL document CHEMBL2062525, “Substituted 3-(5-imidazo[2,1-b]thiazolylmethylene)-2-indolinones and analogues: synthesis, cytotoxic activity, and study of the mechanism of action” (J Med Chem, 2012)
Where a name gives a salt, the structure may show the parent alone.

Columns and labels:
[1] = Cytotoxicity against human leukemia cells after 48 hrs; assay type: functional; conditions: Leukemia cell
Procedure, shortened: (§1)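 NCI 60-cell panel (subpanels include leukemia and prostate). […] Percent growth relative to untreated control; some repeats averaged over two experiments.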

[2] = Inhibition of bovine brain tubulin assembly after 20 mins; design: species or system Bos taurus
[3] = Cytotoxicity against human prostate cancer cells after 48 hrs; assay type: functional; conditions: Cancer cell lines; procedure, shortened: as §1
[4] = Cytotoxicity against human ovarian cancer cells after 48 hrs; assay type: functional; conditions: Cancer cell lines
Procedure, shortened: (§2)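 NCI 60-cell panel subpanel lines; compounds first screened at a single 10−5 M, then those passing threshold tested in five-concentration assay over 10−9 to 10−4 M (some to 10−3 M), 48 h exposure. Growth relative to untreated control measured as cell protein; GI50, TGI and LC50 derived; some values are means of two experiments.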

[5] = Cytotoxicity against human renal cancer cells after 48 hrs; assay type: functional; conditions: Cancer cell lines; for CC50: read-out: LC50 (the source's name); procedure, shortened: as §2
[6] = species: Bos taurus; assay: Displacement of [3H]colchicine from bovine brain tubulin at 5 uM after 10 mins
[7] = Cytotoxicity against human melanoma cells after 48 hrs; assay type: functional; conditions: Melanoma cell; for CC50: read-out: LC50 (the source's name); procedure, shortened: as §2
[8] = Cytotoxicity against human COLON cells after 48 hrs; assay type: functional; procedure, shortened: as §2
[9] = tested on: NSCLC; assay: Cytotoxicity against human NSCLC cells after 48 hrs; assay type: functional; procedure, shortened: as §2
[10] = Cytotoxicity against human breast cancer cells after 48 hrs; assay type: functional; conditions: Cancer cell lines; procedure, shortened: as §2
[11] = Cytotoxicity against human CNS cancer cells after 48 hrs; assay type: functional; conditions: Cancer cell lines; procedure, shortened: as §2

| Compound | GI50 [1] [µM] | TGI [1] [µM] | GI50 [3] [µM] | TGI [3] [µM] | GI50 [4] [µM] | TGI [4] [µM] | GI50 [5] [µM] | TGI [5] [µM] | GI50 [7] [µM] | TGI [7] [µM] | GI50 [8] [µM] | TGI [8] [µM] | GI50 [9] [µM] | TGI [9] [µM] | GI50 [10] [µM] | TGI [10] [µM] | GI50 [11] [µM] | LC50 [11] [µM] | TGI [11] [µM] | further results |
| --- | --- | --- | --- | --- | --- | --- | --- | --- | --- | --- | --- | --- | --- | --- | --- | --- | --- | --- | --- | --- |
| COc1nc2sccn2c1/C=C1/C(=O)Nc2cc(Cl)ccc21 | 0.14 | 5.37 | 0.39 | 69.2 | 0.65 | 21.4 | 0.62 | 49 | 0.21 | 34.7 | 0.33 | 22.4 | 1.29 | 79.4 | 0.54 | 58.9 | 0.35 | 75.9 | 16.2 | IC50 [2]: 13 µM; LC50 (concentration killing 50% of starting cells) [4]: 89.1 µM; CC50 [5]: 85.1 µM; inhibition [6]: 53%; CC50 [7]: 93.3 µM; LC50 (concentration giving 50% net cell kill) [8]: 79.4 µM |
| CC[C@]1(O)C[C@H]2CN(CCc3c([nH]c4ccccc34)[C@@](C(=O)OC)(c3cc4c(cc3OC)N(C=O)[C@H]3[C@@](O)(C(=O)OC)[C@H](OC(C)=O)[C@]5(CC)C=CCN6CC[C@]43[C@@H]65)C2)C1 [VINCRISTINE SULFATE] | 0.1 |  | 0.13 |  | 0.32 |  | 0.32 |  | 0.16 |  | 0.1 | 3.98 | 0.25 |  | 0.32 |  | 0.13 |  |  |  |
| O=C1Nc2ccccc2/C1=C\c1c(-c2ccccn2)nc2sccn12 | 0.35 | 14.8 | 1.02 |  | 2.88 | 37.1 | 2.34 | 95.5 | 2.45 | 91.2 | 0.49 | 52.5 | 1.58 | 70.8 | 0.59 | 36.3 | 0.81 | 89.1 | 20.9 | LC50 (concentration killing 50% of starting cells) [4]: 91.2 µM |
| Cc1nn2c(/C=C3/C(=O)Nc4ccc(F)cc43)c(C)nc2s1 | 2.34 |  |  |  | 33.9 |  | 26.9 |  | 26.9 |  | 4.17 |  | 19.5 |  | 6.31 | 57.5 | 20.9 |  | 87.1 |  |
| COc1nc2sccn2c1C=C1C(=O)Nc2ccc(F)cc21 (mixture of isomers) | 3.39 |  | 12 | 93.3 | 5.62 | 44.7 | 6.76 | 47.9 | 6.03 | 47.9 | 3.16 | 61.7 | 6.03 | 66.1 | 2.88 | 51.3 | 6.46 |  | 42.7 |  |
| Cc1ccc(-c2nc3sc(C)cn3c2/C=C2/C(=O)Nc3cc(C)c(O)cc32)cc1 | 52.5 |  | 21.4 |  | 10.5 | 63.1 | 18.2 |  | 33.9 |  | 60.3 |  | 18.6 | 72.4 | 12.6 | 63.1 | 11.8 |  | 91.2 |  |
| COc1nc2sccn2c1/C=C1/C(=O)N(C)c2ccccc21 | 3.89 | 43.6 | 21.4 |  | 6.46 |  | 15.8 | 85.1 | 8.71 | 77.6 | 2.24 | 60.3 | 7.94 | 95.5 | 2.19 | 60.3 | 11 |  | 77.6 |  |
| Cc1cn2c(/C=C3/C(=O)Nc4cc(Cl)ccc43)c(C)nc2s1 | 1.07 | 37.1 | 2.29 |  | 7.41 |  | 4.79 | 70.8 | 1.58 | 57.5 | 0.98 | 66.1 | 2.29 |  | 1.2 | 15.8 | 2.4 |  | 25.7 |  |
| Cc1nn2c(/C=C3/C(=O)Nc4ccc(F)cc43)c(-c3ccc(Cl)cc3)nc2s1 | 25.1 |  |  |  | 21.9 |  | 26.3 | 72.4 | 66.1 |  | 38 |  | 60.3 |  | 36.3 | 95.5 | 20.4 |  | 79.4 |  |
| COc1nc2sccn2c1/C=C1/C(=O)Nc2cccc(Cl)c21 | 2.19 | 64.6 | 13.2 |  | 4.68 | 43.6 | 7.08 | 49 | 4.9 | 60.3 | 3.72 | 91.2 | 7.08 | 70.8 | 3.24 | 50.1 | 6.31 | 87.1 | 32.4 | LC50 (concentration killing 50% of starting cells) [4]: 97.7 µM; CC50 [5]: 89.1 µM; LC50 [10]: 93.3 µM |
| O=C1Nc2cc(Cl)ccc2C1=Cc1c(-c2ccccn2)nc2sccn12 (mixture of isomers) | 0.06 | 4.57 | 0.15 | 31.6 | 0.27 | 11.5 | 0.25 | 15.8 | 0.12 | 15.1 | 0.11 | 21.9 | 0.33 | 28.8 | 0.21 | 12.6 | 0.17 | 38 | 6.03 | IC50 [2]: 9.3 µM; LC50 (concentration killing 50% of starting cells) [4]: 36.3 µM; CC50 [5]: 42.7 µM; inhibition [6]: 48%; CC50 [7]: 38.9 µM; LC50 (concentration giving 50% net cell kill) [8]: 46.8 µM; LC50 [9]: 49 µM; LC50 [10]: 46.8 µM |
| COc1nc2sccn2c1/C=C1/C(=O)Nc2ccc(Cl)cc21 | 1.32 | 26.3 | 3.98 | 81.3 | 3.47 | 46.8 | 3.31 | 58.9 | 3.72 | 40.7 | 1.41 | 64.6 | 4.27 | 89.1 | 2.45 | 74.1 | 3.31 |  | 40.7 |  |
| COc1ccc2c(c1)/C(=C\c1c(-c3ccc(C)cc3)nc3sc(C)cn13)C(=O)N2C | 4.37 | 56.2 | 5.37 |  | 56.2 |  | 4.79 | 70.8 | 52.5 |  | 6.03 | 33.1 | 14.8 | 85.1 | 12.9 | 72.4 | 39.8 |  |  |  |
| COc1nc2sccn2c1/C=C1/C(=O)Nc2ccccc21 | 0.5 | 21.4 | 0.55 | 29.5 | 0.44 | 20.4 | 0.54 | 38.9 | 0.47 | 40.7 | 0.29 | 13.8 | 0.43 | 51.3 | 0.28 | 13.2 | 0.25 | 50.1 | 7.94 | LC50 (concentration killing 50% of cells) [1]: 60.3 µM; IC50 [2]: 3.7 µM; inhibition [6]: 48%; CC50 [7]: 95.5 µM; LC50 (concentration giving 50% net cell kill) [8]: 89.1 µM; LC50 [9]: 93.3 µM; LC50 [10]: 91.2 µM |
| O=C1Nc2ccc(Cl)cc2C1=Cc1c(-c2ccccn2)nc2sccn12 (mixture of isomers) | 0.28 | 7.08 | 1.26 | 19.1 | 1.62 | 17.4 | 1.15 | 10.5 | 0.68 | 11.8 | 0.52 | 10.5 | 1.78 | 18.2 | 0.45 | 7.76 | 0.71 | 66.1 | 22.4 | LC50 (concentration killing 50% of cells) [1]: 69.2 µM; IC50 [2]: > 20 µM; LC50 (concentration killing 50% of cells) [3]: 47.9 µM; LC50 (concentration killing 50% of starting cells) [4]: 50.1 µM; CC50 [5]: 43.6 µM; inhibition [6]: 13%; CC50 [7]: 51.3 µM; LC50 (concentration giving 50% net cell kill) [8]: 33.9 µM; LC50 [9]: 58.9 µM; LC50 [10]: 42.7 µM |
| Cc1ccc(-c2nc3sc(C)cn3c2/C=C2/C(=O)N(C)c3ccccc32)cc1 | 7.08 | 63.1 | 6.46 |  | 32.4 | 89.1 | 15.1 | 85.1 | 17.4 | 87.1 | 20.4 |  | 24 | 89.1 | 13.5 | 75.9 | 19.1 |  | 75.9 |  |
| COc1cc(-c2nc3sc(C)cn3c2/C=C2/C(=O)Nc3ccccc32)c(Br)c(OC)c1OC | 36.3 |  | 30.2 | 85.1 | 39.8 | 85.1 | 30.9 | 75.9 | 29.5 | 85.1 | 26.3 | 75.9 | 32.4 | 89.1 | 19.1 | 63.1 | 23.4 |  | 55 |  |
| COc1ccc2c(c1)/C(=C\c1c(-c3ccc(Cl)cc3)nc3sc(C)nn13)C(=O)N2 |  |  |  |  |  |  | 81.3 |  |  |  |  |  |  |  | 95.5 |  | 69.2 |  |  |  |
